Test results from ChEMBL document CHEMBL1123854, “Dissociation of hypolipidemic and antiplatelet actions from adverse myotonic effects of clofibric acid related enantiomers” (J Med Chem, 1987).

What was measured:
[1] = species: Rattus norvegicus; assay: Liver cholesterol level in male Sprague-Dawley rats (fed with high cholesterol semisynthetic diet) after 1 week of treatment.; type: functional
Procedure, shortened: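 Rats prefed high-cholesterol semisynthetic diet 1 week, then stratified by serum cholesterol into groups of six. Dosed 0.3 mmol/kg intragastrically twice daily in 0.25% methylcellulose for 1 week; controls got vehicle. Livers removed after exsanguination; cholesterol measured in lipid extracts. Mean ± SD, six rats.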

[2] = species: Homo sapiens; assay: Inhibition against platelet aggregation induced by arachidonic acid(AA) in vitro; type: functional
Procedure, shortened: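 Human platelet-rich plasma from drug-free volunteers; compound preincubated 1 min before arachidonic acid (300–500 μM, lowest level giving maximal transmittance change). Aggregation read by aggregometer over 4 min; IC50 for inhibition of maximal aggregation, mean ± SEM, n = 4–10 donors.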

[3] = species: Homo sapiens; assay: Inhibition against platelet aggregation induced by adenosine diphosphate (ADP) in vitro; type: functional
Procedure, shortened: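 Human platelet-rich plasma from drug-free volunteers; compound preincubated 1 min before ADP (1–3 μM, lowest level giving maximal transmittance change). Aggregation followed by aggregometer for 6 min; IC50 for inhibition of the second phase of maximal aggregation, mean ± SEM, n = 4–10 donors.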

[4] = species: Rattus norvegicus; assay: Serum cholesterol level in male Sprague-Dawley rats (fed with high cholesterol semisynthetic diet) after 4 days of treatment.; type: functional, organism-based
Procedure, shortened: (§1)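 Male Sprague-Dawley rats on a high-cholesterol semisynthetic diet for 1 week, then stratified-randomized into groups of six. Dosing was 0.3 mmol/kg twice daily by intragastric route in 0.25% methylcellulose for 1 week; controls received vehicle. Serum cholesterol was measured after 4 and 7 days of dosing. Values are mean ± SD of six rats.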

[5] = species: Rattus norvegicus; assay: Serum cholesterol level in male Sprague-Dawley rats (fed with high cholesterol semisynthetic diet) after 7 days of treatment; type: functional, organism-based; procedure, shortened: as §1
[6] = species: Rattus norvegicus; assay: Serum cholesterol level in male Sprague-Dawley rats (fed with high cholesterol semisynthetic diet)before the treatment.; type: functional, organism-based
Procedure, shortened: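 Male Sprague-Dawley rats fed a high-cholesterol semisynthetic diet for 1 week. Blood was drawn from the orbital plexus under ether anaesthesia before dosing (day -1) for serum cholesterol, which was used to stratify-randomize groups of six. Values are mean ± SD of six rats.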

[7] = species: Rattus norvegicus; assay: Inhibition against chloride conductance in rat extensor digitorum longus(EDL) muscle fibers in vitro; type: functional
Procedure, shortened: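 Rat EDL fibres (Charles River Sprague-Dawley, normal diet) studied in vitro by square-pulse microelectrode method in normal and chloride-free medium at several drug concentrations. Chloride conductance = membrane conductance in normal minus chloride-free solution. Conductance–concentration curves fit to single-site binding equation by nonlinear least squares to give IC50 ± SD; 7–79 fibres from 2–16 muscles per concentration.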

| SMILES | Liver cholesterol [1] | IC50 [2] [µM] | IC50 [3] [µM] | Serum cholesterol [4] [mg/dL] | Serum cholesterol [5] [mg/dL] | Serum cholesterol [6] [mg/dL] | IC50 [7] [µM] |
| --- | --- | --- | --- | --- | --- | --- | --- |
| CC(C)(Oc1ccc(Cl)cc1)C(=O)O [CLOFIBRIC ACID] | 41.9 mg (g of tissue)-1 | > 4000 | 1240 | 113 | 149 | 271 |  |
| C[C@@H](Oc1ccc(Cl)cc1)C(=O)O | 40.8 mg (g of tissue)-1 | 253 | 201 | 116 | 119 | 276 | > 230 |
| C[C@H](Oc1ccc(Cl)cc1)C(=O)O | 45.4 mg (g of tissue)-1 | 1120 | 998 | 107 | 184 | 279 |  |
| CC[C@@H](Oc1ccc(Cl)cc1)C(=O)O | 34.8 mg (g of tissue)-1 | 721 | 686 | 158 | 184 | 275 | > 230 |
| CC[C@H](Oc1ccc(Cl)cc1)C(=O)O | 37.2 mg (g of tissue)-1 | 1600 | 1180 | 174 | 193 | 278 |  |
